This note sets out measurements from ChEMBL document CHEMBL4359867, “Design, synthesis and biological evaluation of novel 4-anilinoquinazoline derivatives as hypoxia-selective EGFR and VEGFR-2 dual inhibitors” (Eur J Med Chem, 2019).

Calls of active or inactive are those of the source. The rule behind the calls is not given here.

As a reminder, the IC50 is the midpoint of a concentration-inhibition curve. Low readings indicate greater potency, high ones weaker potency. By inhibition is commonly meant the relative decrease from the control value, in per cent.

Chain of Vascular endothelial growth factor receptor 2 (P35968 whole entry, the tested form may be a part): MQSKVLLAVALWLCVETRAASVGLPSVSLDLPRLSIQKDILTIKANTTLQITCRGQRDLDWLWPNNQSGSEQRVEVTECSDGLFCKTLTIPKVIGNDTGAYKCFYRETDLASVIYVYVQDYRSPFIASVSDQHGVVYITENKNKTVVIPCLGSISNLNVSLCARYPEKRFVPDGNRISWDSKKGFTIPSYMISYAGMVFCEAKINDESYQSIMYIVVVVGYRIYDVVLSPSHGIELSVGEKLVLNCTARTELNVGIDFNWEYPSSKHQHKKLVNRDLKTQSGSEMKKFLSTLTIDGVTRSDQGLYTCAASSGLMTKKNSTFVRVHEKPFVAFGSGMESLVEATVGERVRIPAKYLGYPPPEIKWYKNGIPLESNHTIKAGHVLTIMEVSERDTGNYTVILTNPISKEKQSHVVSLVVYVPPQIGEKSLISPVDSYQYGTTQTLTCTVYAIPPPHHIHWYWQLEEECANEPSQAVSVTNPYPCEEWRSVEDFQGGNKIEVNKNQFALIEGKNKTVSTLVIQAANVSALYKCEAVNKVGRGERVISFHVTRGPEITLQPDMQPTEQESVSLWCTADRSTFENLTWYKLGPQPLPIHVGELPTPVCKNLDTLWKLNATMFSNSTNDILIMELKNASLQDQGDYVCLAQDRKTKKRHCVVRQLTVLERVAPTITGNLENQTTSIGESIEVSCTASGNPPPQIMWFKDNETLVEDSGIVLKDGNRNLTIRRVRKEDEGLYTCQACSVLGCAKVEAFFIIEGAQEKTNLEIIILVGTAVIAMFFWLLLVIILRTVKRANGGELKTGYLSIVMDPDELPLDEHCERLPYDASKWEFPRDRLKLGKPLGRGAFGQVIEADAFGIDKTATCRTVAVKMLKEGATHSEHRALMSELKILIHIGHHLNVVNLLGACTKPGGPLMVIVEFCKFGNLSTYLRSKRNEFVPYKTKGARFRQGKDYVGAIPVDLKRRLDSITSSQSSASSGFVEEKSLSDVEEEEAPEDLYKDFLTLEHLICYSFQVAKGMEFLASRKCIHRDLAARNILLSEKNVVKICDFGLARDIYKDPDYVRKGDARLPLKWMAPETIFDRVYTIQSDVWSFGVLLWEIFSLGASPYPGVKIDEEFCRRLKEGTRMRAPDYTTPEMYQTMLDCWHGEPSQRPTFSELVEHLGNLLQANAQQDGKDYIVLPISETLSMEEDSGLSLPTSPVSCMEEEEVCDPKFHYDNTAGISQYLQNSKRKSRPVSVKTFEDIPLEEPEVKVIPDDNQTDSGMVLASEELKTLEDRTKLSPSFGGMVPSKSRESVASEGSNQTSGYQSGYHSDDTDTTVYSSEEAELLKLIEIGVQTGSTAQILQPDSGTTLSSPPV

The first series concerns the target Vascular endothelial growth factor receptor 2 (Homo sapiens, UniProt P35968). The series is described as follows: Inhibition of N-terminal GST-tagged human VEGFR2 cytoplasmic domain (790 to 1356 residues) expressed in baculovirus expression system using FAM-22 peptide as substrate incubated for 10 mins followed by substrate addition by caliper method.
Settings: not given
The gist of the method: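 Compounds (DMSO stocks 40 μM–0.2 nM, ten levels) tested in duplicate. Enzyme preincubated with compound 10 min at room temperature, then FAM-P22 peptide/ATP added and incubated at 28 °C. Stopped with EDTA-containing buffer. IC50 obtained by four-parameter Hill fit; staurosporine as reference.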
Consider `COc1cc2c(Nc3ccc(Cl)c(Cl)c3F)ncnc2cc1OCCOCCNC(=O)Cn1cnc([N+](=O)[O-])n1`, for which the IC50 worked out at 67.8 nM. In other words, the double-digit nanomolar range.
Still for that read-out and setting: the value for `COc1cc2c(Nc3ccc(F)cc3Cl)ncnc2cc1OCCOCCOCCNC(=O)Cn1cnc([N+](=O)[O-])n1` was 2870 nM; that for `COc1cc2c(Nc3ccc(F)cc3)ncnc2cc1OCCOCCNC(=O)Cn1cnc([N+](=O)[O-])n1` was 864 nM.

In a further series the target is Epidermal growth factor receptor (Homo sapiens, UniProt P00533). The series is described as follows: Inhibition of N-terminal GST-tagged human EGFR cytoplasmic domain (669 to 1210 residues) expressed in baculovirus expression system using FAM-22 peptide as substrate incubated for 10 mins followed by substrate addition by caliper method.
Chain of Epidermal growth factor receptor (P00533 whole entry, the tested form may be a part): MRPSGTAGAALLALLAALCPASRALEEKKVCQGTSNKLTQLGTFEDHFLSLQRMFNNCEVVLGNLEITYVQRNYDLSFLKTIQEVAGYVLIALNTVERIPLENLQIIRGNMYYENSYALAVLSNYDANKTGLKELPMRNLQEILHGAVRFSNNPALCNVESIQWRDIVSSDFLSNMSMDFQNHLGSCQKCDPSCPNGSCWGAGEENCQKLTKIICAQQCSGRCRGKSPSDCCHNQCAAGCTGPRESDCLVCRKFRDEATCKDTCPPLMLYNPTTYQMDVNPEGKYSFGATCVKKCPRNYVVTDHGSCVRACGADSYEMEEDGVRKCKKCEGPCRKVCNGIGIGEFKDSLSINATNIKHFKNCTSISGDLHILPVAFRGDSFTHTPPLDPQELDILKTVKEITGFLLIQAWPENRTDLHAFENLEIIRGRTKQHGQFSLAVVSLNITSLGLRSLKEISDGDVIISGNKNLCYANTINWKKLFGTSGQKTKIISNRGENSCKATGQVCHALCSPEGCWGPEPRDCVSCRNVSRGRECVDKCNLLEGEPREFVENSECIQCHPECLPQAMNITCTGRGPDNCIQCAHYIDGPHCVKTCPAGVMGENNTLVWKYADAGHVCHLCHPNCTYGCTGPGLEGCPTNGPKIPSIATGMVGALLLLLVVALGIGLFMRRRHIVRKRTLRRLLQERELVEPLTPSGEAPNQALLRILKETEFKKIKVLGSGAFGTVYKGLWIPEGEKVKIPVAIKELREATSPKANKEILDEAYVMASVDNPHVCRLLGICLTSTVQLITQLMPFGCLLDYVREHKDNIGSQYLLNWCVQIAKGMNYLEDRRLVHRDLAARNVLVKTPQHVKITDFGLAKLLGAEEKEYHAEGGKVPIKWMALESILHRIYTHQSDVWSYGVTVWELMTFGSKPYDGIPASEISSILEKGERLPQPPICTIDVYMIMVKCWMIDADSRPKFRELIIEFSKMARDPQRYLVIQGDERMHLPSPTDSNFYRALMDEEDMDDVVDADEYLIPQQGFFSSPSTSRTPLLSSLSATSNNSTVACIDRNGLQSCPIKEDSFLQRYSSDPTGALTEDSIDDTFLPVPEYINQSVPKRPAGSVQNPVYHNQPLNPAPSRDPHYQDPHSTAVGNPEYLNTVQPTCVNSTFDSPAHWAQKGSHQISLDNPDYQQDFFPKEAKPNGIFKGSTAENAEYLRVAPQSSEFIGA
Settings: not given
The compound `COc1cc2c(Nc3ccc(F)cc3Cl)ncnc2cc1OCCOCCOCCNC(=O)Cn1cnc([N+](=O)[O-])n1` showed an IC50 of 12.9 nM.
Turning to `COc1cc2c(Nc3ccc(F)cc3)ncnc2cc1OCCOCCNC(=O)Cn1cnc([N+](=O)[O-])n1`, the IC50 worked out at 16.4 nM.

Test system in another series: not listed separately
As to the kind of experiment: Cytotoxicity against human A549 cells assessed as inhibition of cell growth at 0.5 uM after 48 hrs under normoxic condition by CCk-8 assay relative to control. It counts as cell-based.
Settings: not given
The gist of the method: (§1)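 RPMI-1640 with 10% fetal calf serum. Compounds dissolved in DMSO. Hypoxia produced chemically with cobalt(II) chloride; normoxic wells received no CoCl2. Viability read by CCK-8 (WST-8) at 450 nm, and inhibition ratio calculated against untreated control.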
In the case of `COc1cc2c(Nc3ccc(Cl)c(Cl)c3F)ncnc2cc1OCCOCCNC(=O)Cn1cnc([N+](=O)[O-])n1`, the inhibition at 48 h, 0.5 µM stood at 13.8%.
On the same count and under the same terms, under `COc1cc2c(Nc3ccc(F)cc3)ncnc2cc1OCCOCCNC(=O)Cn1cnc([N+](=O)[O-])n1` stands 8.43%.

Test system in another series: not listed separately
As to the kind of experiment: Cytotoxicity against human NCI-H446 cells assessed as inhibition of cell growth at 0.5 uM after 48 hrs under normoxic condition by CCk-8 assay relative to control.
Settings: not given
It counts as cell-based. The gist of the method: as §1
With `COc1cc2c(Nc3ccc(Cl)c(Cl)c3F)ncnc2cc1OCCOCCNC(=O)Cn1cnc([N+](=O)[O-])n1`, the inhibition at 48 h, 0.5 µM turned out to be 20.5%.
The same measure, in the same setting: under `COc1cc2c(Nc3ccc(F)cc3)ncnc2cc1OCCOCCNC(=O)Cn1cnc([N+](=O)[O-])n1` stands 11.1%.

A further series concerns A549. The series is described as follows: Antiproliferative activity against human A549 cells assessed as inhibition of cell growth at 0.5 uM after 48 hrs under hypoxic condition (200 uM CoCl2) by CCk-8 assay relative to control (reference value: 59.94%). It counts as functional.
Settings: not given
The gist of the method:
as §1
In the case of `COc1cc2c(Nc3ccc(Cl)c(Cl)c3F)ncnc2cc1OCCOCCNC(=O)Cn1cnc([N+](=O)[O-])n1`, the “inhibition (INH)” value is 82.25%.
With `COc1cc2c(Nc3ccc(F)cc3)ncnc2cc1OCCOCCNC(=O)Cn1cnc([N+](=O)[O-])n1`, the “inhibition (INH)” value was determined as 72.53%.

A further series has as its system NCI-H446. As to the kind of experiment: Antiproliferative activity against human NCI-H446 cells assessed as inhibition of cell growth at 0.5 uM after 48 hrs under hypoxic condition (200 uM CoCl2) by CCk-8 assay relative to control (reference value: 65.84%). The format is functional.
Settings: not given
The method, boiled down: as §1
Consider `COc1cc2c(Nc3ccc(Cl)c(Cl)c3F)ncnc2cc1OCCOCCNC(=O)Cn1cnc([N+](=O)[O-])n1`, for which the “inhibition (INH)” value amounted to 77.9%.
Same read-out and setting: the value for `COc1cc2c(Nc3ccc(F)cc3)ncnc2cc1OCCOCCNC(=O)Cn1cnc([N+](=O)[O-])n1` was 78.7%.

The subject of a further series is A549. As to the kind of experiment: Antiproliferative activity against human A549 cells assessed as inhibition of cell growth at 0.5 uM in hypoxia condition (200 uM CoCl2) and under irradiation at 8 Gy for 24 hrs and measured after 24 hrs by CCK8 assay (reference value: 64.135%). It counts as functional.
Settings: not given
(Tetrazolium assays rely on reduction of a dye to a coloured formazan, in cell work by metabolically active cells.)
On to `COc1cc2c(Nc3ccc(Cl)c(Cl)c3F)ncnc2cc1OCCOCCNC(=O)Cn1cnc([N+](=O)[O-])n1`, for which the “inhibition (INH)” value amounted to 80.7%.
Take `COc1cc2c(Nc3ccc(F)cc3)ncnc2cc1OCCOCCNC(=O)Cn1cnc([N+](=O)[O-])n1`: the “inhibition (INH)” value is listed as 76.94%.

A further series has as its system NCI-H446. The series is described as follows: Antiproliferative activity against human NCI-H446 cells assessed as inhibition of cell growth at 0.5 uM in hypoxia condition (200 uM CoCl2) and under irradiation at 8 Gy for 24 hrs and measured after 24 hrs by CCK8 assay (reference value: 68.77%). It counts as functional.
Settings: not given
`COc1cc2c(Nc3ccc(Cl)c(Cl)c3F)ncnc2cc1OCCOCCNC(=O)Cn1cnc([N+](=O)[O-])n1`: the inhibition (INH) is 85%.
Take `COc1cc2c(Nc3ccc(F)cc3)ncnc2cc1OCCOCCNC(=O)Cn1cnc([N+](=O)[O-])n1`: the “inhibition (INH)” value turned out to be 80.58%.

Another series concerns A549. As to the kind of experiment: Antiproliferative activity against human A549 cells assessed as hypoxic sensitive enhancement ratio in presence of CoCl2. It counts as functional.
Settings: not given
Take `COc1cc2c(Nc3ccc(F)cc3)ncnc2cc1OCCOCCNC(=O)Cn1cnc([N+](=O)[O-])n1`: the Ratio is listed as 1.25.

The subject of the next series is A549. The series is described as follows: Antiproliferative activity against human A549 cells assessed as hypoxic sensitive enhancement ratio in presence of Cocl2 under irradiation. It counts as functional.
Settings: not given
In the case of `COc1cc2c(Nc3ccc(F)cc3)ncnc2cc1OCCOCCNC(=O)Cn1cnc([N+](=O)[O-])n1`, the Ratio was 0.86.

The next series has as its system A549. The series is described as follows: Downregulation of VEGF expression in human A549 cells at 5 uM after 24 hrs under normoxic condition by q-PCR analysis relative to control. The format is cell-based. Conditions: a549, 24 h.
For the compound `COc1cc2c(Nc3ccc(Cl)c(Cl)c3F)ncnc2cc1OCCOCCNC(=O)Cn1cnc([N+](=O)[O-])n1`, the “fold change (FC)” value is reported as 0.1833.

In another series the test system is A549. As to the kind of experiment: Downregulation of VEGF expression in human A549 cells at 5 uM after 24 hrs under hypoxic condition by q-PCR analysis relative to control. It counts as functional.
Settings: not given
`COc1cc2c(Nc3ccc(Cl)c(Cl)c3F)ncnc2cc1OCCOCCNC(=O)Cn1cnc([N+](=O)[O-])n1`: the “fold change (FC)” value was 0.0037.

In a further series the test system is A549. As to the kind of experiment: Antitumour activity against human A549 cells xenografted in Balb/c mouse assessed as tumour growth inhibition at 10 mg/kg, po administered daily and mesured at day 17 relative to control. The format is functional. As to conditions: 408 h, read-out: TGI. The method, boiled down: (§2)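 Male BALB/c-nu mice, 1 × 10^7 A549 cells implanted sc in the flank. Dosing began seven days after implantation: 10 mg/kg oral, daily for 17 days, 5 mice per group, with a vehicle control group. Tumour size measured daily by caliper, with body weight and clinical signs also recorded daily. TGI calculated from volume changes relative to starting volumes versus control.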
For orientation: Xenograft models place foreign cells or tissue in a host animal.
For the compound `COc1cc2c(Nc3ccc(Cl)c(Cl)c3F)ncnc2cc1OCCOCCNC(=O)Cn1cnc([N+](=O)[O-])n1`, the inhibition in vivo at 10 mg/kg was found to be 49%.

The test system of a further series is A549. The series is described as follows: Antitumour activity against human A549 cells xenografted in Balb/c mouse assessed as increase in tumour volume at 10 mg/kg, po administered daily and mesured after 7 days. The format is functional, organism-based.
Settings: not given
The gist of the method:
as §2
Regarding `COc1cc2c(Nc3ccc(Cl)c(Cl)c3F)ncnc2cc1OCCOCCNC(=O)Cn1cnc([N+](=O)[O-])n1`, the outcome was Active.

The subject of the next series is A549. As to the kind of experiment: Antitumour activity against human A549 cells xenografted in po dosed Balb/c mouse assessed as tumour growth inhibition administered daily for 18 days and […]. The format is functional, organism-based.
Settings: not given
Turning to `COc1cc2c(Nc3ccc(Cl)c(Cl)c3F)ncnc2cc1OCCOCCNC(=O)Cn1cnc([N+](=O)[O-])n1`, the inhibition entry was “Dose-dependent effect”.

The next series has as its system A549. The series is described as follows: Antitumour activity against human A549 cells xenografted in Balb/c mouse assessed as tumour growth inhibition at 50 mg/kg, po administered daily and measured at day 18 relative to control. The format is functional. As to conditions: 432 h, read-out: TGI. The gist of the method:
(§3)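 Male BALB/c-nu mice carrying sc flank A549 xenografts (1 × 10^7 cells). Dosing began 6–7 days post-inoculation, with oral 5, 15 or 50 mg/kg daily for 18 days and 3 mice per group. Tumours measured by caliper on days 4, 6, 8, 11, 13, 15 and 18. TGI derived from volume change from dosing start relative to untreated controls.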
As to `COc1cc2c(Nc3ccc(Cl)c(Cl)c3F)ncnc2cc1OCCOCCNC(=O)Cn1cnc([N+](=O)[O-])n1`, the inhibition in vivo at 50 mg/kg came to 76.3%.

The next series relates to A549. The series is described as follows: Antitumour activity against human A549 cells xenografted in Balb/c mouse assessed as tumour growth inhibition at 5 mg/kg, po administered daily and measured at day 18 relative to control. It counts as functional. Conditions: 432 h, read-out: TGI. The gist of the method:
as §3
For the compound `COc1cc2c(Nc3ccc(Cl)c(Cl)c3F)ncnc2cc1OCCOCCNC(=O)Cn1cnc([N+](=O)[O-])n1`, the inhibition in vivo at 5 mg/kg was found to be 28.1%.

The subject of the next series is A549. As to the kind of experiment: Antitumour activity against human A549 cells xenografted in Balb/c mouse assessed as tumour growth inhibition at 15 mg/kg, po administered daily and measured at day 18 relative to control. It counts as functional. Conditions: 432 h, read-out: TGI. The method, boiled down: as §3
With `COc1cc2c(Nc3ccc(Cl)c(Cl)c3F)ncnc2cc1OCCOCCNC(=O)Cn1cnc([N+](=O)[O-])n1`, the inhibition in vivo at 15 mg/kg was determined as 63.9%.

Test system in a further series: not listed separately
The series is described as follows: Toxicity in Balb/c mouse xenografted with human A549 cells assessed as effect on weight loss at 10 mg/kg, po measured up to 17 days. As to conditions: in vivo, 408 h. It counts as organism-based. The method, boiled down: as §2
With `COc1cc2c(Nc3ccc(Cl)c(Cl)c3F)ncnc2cc1OCCOCCNC(=O)Cn1cnc([N+](=O)[O-])n1`, the Activity result is listed as “Non-Toxic”.

A further series relates to NCI-H446. The series is described as follows: Antiproliferative activity against human NCI-H446 cells assessed as hypoxic sensitive enhancement ratio in presence of CoCl2.
Settings: not given
It counts as functional.
For `COc1cc2c(Nc3ccc(F)cc3)ncnc2cc1OCCOCCNC(=O)Cn1cnc([N+](=O)[O-])n1`, the Ratio is listed as 1.13.

Another series concerns NCI-H446. The series is described as follows: Antiproliferative activity against human NCI-H446 cells assessed as hypoxic sensitive enhancement ratio in presence of Cocl2 under irradiation. It counts as functional.
Settings: not given
On to `COc1cc2c(Nc3ccc(F)cc3)ncnc2cc1OCCOCCNC(=O)Cn1cnc([N+](=O)[O-])n1`, for which the Ratio worked out at 0.86.
